How the values were obtained:
[1] = Retardation factor of the compound using toulene-ethyl acetate-formic acid at ratio of 5:4:1 as solvent system by thin layer chromatography; format: physicochemical
Rattus norvegicus = assay: Antihyperglycemic activity in glucose-fed hyperglycaemic Wistar albino rat assessed as inhibition of postprandial hyperglycemia at 0.05 mM/kg, po administered via gavage 30 mins prior to glucose challenge measured 60 mins after glucose load; format: functional; set-up: scale not given: the % may be the effect or the level left
In short: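 Rats fasted at least 16 h with water available, groups of six. Vehicle 1% w/v CMC in distilled water, 10 ml/kg, given orally. Glucose load 3 g/kg 30 min after treatment. Retro-orbital blood sampled just before and 60 min after the load. Glucose tolerance by AUC, percent activity from AUC against vehicle group, Dunnett's test.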

[2] = target: Aldo-keto reductase family 1 member B1 (Rattus norvegicus, UniProt P07943); assay: Inhibition of aldose reductase in rat lens by spectrophotometer analysis
In short: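 Crude enzyme from rat lens homogenized in 9 volumes 100 mM potassium phosphate pH 6.2, spun 15,000 × g for 30 min at 4 °C, supernatant used. Assay in 50 mM potassium phosphate pH 6.2 with 0.4 M lithium sulphate, 5 mM β-mercaptoethanol, 10 mM DL-glyceraldehyde, 0.1 mM NADPH, at 37 °C. DMSO-dissolved compound preincubated 5 min, reaction started with NADPH, read spectrophotometrically, triplicate. IC50 by non-linear regression of % inhibition vs log concentration.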

[3] = Retardation factor of the compound using chloroform-acetone at ratio of 9:1 as solvent system by thin layer chromatography; format: physicochemical
[4] = Retardation factor of the compound using chloroform-acetone at ratio of 8:2 as solvent system by thin layer chromatography; format: physicochemical

Row | SMILES | Rf [1] | IC50 ([2]; read-out: IC50) | Rf [3] | IC50 [2] | Rf [4] | Activity (Rattus norvegicus)
1 | CN(C)c1ccc(C2=NN(c3ccc(S(=O)(=O)NC(=S)NCc4ccccc4)cc3)C(c3ccc(Cl)cc3)C2)cc1 (centres undefined) | 0.87 | – | – | – | – | 4.2%
2 | COc1cc(C2CC(c3ccc(N(C)C)cc3)=NN2c2ccc(S(=O)(=O)NC(=S)NCc3ccccc3)cc2)cc(OC)c1OC (centres undefined) | 0.92 | – | – | – | – | 28.6%
3 | CN(C)c1ccc(C2=NN(c3ccc(S(=O)(=O)NC(=S)NCc4ccccc4)cc3)C(c3ccccc3Cl)C2)cc1 (centres undefined) | 0.75 | 85 nM | – | – | – | 15.3%
4 | COc1ccc(C2CC(c3ccc(N(C)C)cc3)=NN2c2ccc(S(=O)(=O)NC(=S)NCc3ccccc3)cc2)cc1 (centres undefined) | 0.65 | – | – | – | – | 11.7%
5 | Cc1ccc(S(=O)(=O)NC(=O)NN2CC3CCCC3C2)cc1 (centres undefined) [GLICLAZIDE] | – | – | – | – | – | 25.4%
6 | CN(C)c1ccc(C2=NN(c3ccc(S(=O)(=O)NC(=O)NCc4ccccc4)cc3)C(c3ccccc3)C2)cc1 (centres undefined) | 0.85 | – | – | Not Active | – | 15.5%
7 | CN(C)c1ccc(C2=NN(c3ccc(S(=O)(=O)NC(=S)NCc4ccccc4)cc3)C(c3ccccc3)C2)cc1 (centres undefined) | 0.88 | 90.1 nM | – | – | – | 24.2%
8 | Cc1ccc(C2CC(c3ccc(N(C)C)cc3)=NN2c2ccc(S(=O)(=O)NC(=O)NCc3ccccc3)cc2)cc1 (centres undefined) | – | – | – | – | 0.88 | 12%
9 | COc1ccc(C2CC(c3ccc(N(C)C)cc3)=NN2c2ccc(S(=O)(=O)NC(=O)NCc3ccccc3)cc2)cc1OC (centres undefined) | 0.56 | – | – | – | – | 18%
10 | CCCCNC(=S)NS(=O)(=O)c1ccc(N2N=C(c3ccc(N(C)C)cc3)CC2c2ccc(OC)cc2)cc1 (centres undefined) | 0.9 | – | – | – | – | 17.2%

Further lines, with some results ahead:

Row | Rf [1] | IC50 ([2]; read-out: IC50) | Rf [3] | IC50 [2] | Rf [4] | SMILES | Activity (Rattus norvegicus)
11 | 0.78 | – | – | – | – | CN(C)c1ccc(C2=NN(c3ccc(S(=O)(=O)NC(=O)NCc4ccccc4)cc3)C(c3ccc(Cl)cc3)C2)cc1 (centres undefined) | 6.7%
12 | – | – | 0.83 | – | – | COc1cc(C2CC(c3ccc(N(C)C)cc3)=NN2c2ccc(S(=O)(=O)NC(=O)NCc3ccccc3)cc2)cc(OC)c1OC (centres undefined) | 29.3%
13 | 0.79 | – | – | Not Active | – | CN(C)c1ccc(C2=NN(c3ccc(S(=O)(=O)NC(=O)NCc4ccccc4)cc3)C(c3ccccc3Cl)C2)cc1 (centres undefined) | 4.7%
14 | 0.66 | 17.5 nM | – | – | – | CCCCNC(=S)NS(=O)(=O)c1ccc(N2N=C(c3ccc(N(C)C)cc3)CC2c2ccc(Cl)cc2)cc1 (centres undefined) | 18.9%
15 | 0.88 | 43 nM | – | – | – | CCCCNC(=S)NS(=O)(=O)c1ccc(N2N=C(c3ccc(N(C)C)cc3)CC2c2ccccc2)cc1 (centres undefined) | 10.5%
16 | – | 69.9 nM | 0.9 | – | – | Cc1ccc(C2CC(c3ccc(N(C)C)cc3)=NN2c2ccc(S(=O)(=O)NC(=S)NCc3ccccc3)cc2)cc1 (centres undefined) | 21.7%
17 | 0.7 | – | – | Not Active | – | COc1ccc(C2CC(c3ccc(N(C)C)cc3)=NN2c2ccc(S(=O)(=O)NC(=O)NCc3ccccc3)cc2)cc1 (centres undefined) | 17.5%
18 | 0.97 | 17.8 nM | – | – | – | CN(C)c1ccc(C2=NN(c3ccc(S(=O)(=O)NC(=S)NC4CCCCC4)cc3)C(c3ccccc3)C2)cc1 (centres undefined) | 2.7%
